Runt-SMMHC FRET: inhibitors of RUNX1 Runt–CBFb-SMMHC binding, primary screen, biochemical, FRET, Cerulean-Runt, Venus-CBFb-SMMHC, uHTS; Runt-related transcription factor 1 (Homo sapiens) + Core-binding factor subunit beta …; Cerulean-Runt/Venus-CBFb-SMMHC FRET ratio 530/480, 1 h; inhibition, % at 20 µM; actives 0.74% (n = 220,000);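 active = mean inhibition across duplicate retests at 20 µM reaching about 50%, limit read from the data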;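 also: 0% = DMSO wells and 100% = wells with excess untagged CBFb-SMMHC; inhibitors lower the FRET ratio by blocking Runt binding to CBFb-SMMHC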
Runt-CBFb FRET: inhibitors of RUNX1 Runt–CBFb binding, primary screen, biochemical, FRET, Cerulean-Runt, Venus-CBFb, uHTS; actives 0.46% (n = 220,000); Runt-related transcription factor 1 (Homo sapiens) + Core-binding factor subunit beta …; inhibition, % at 20 µM; Cerulean-Runt/Venus-CBFb FRET ratio 530/480, 1 h; AID 1496, 2009;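 active = inhibition over about 50% at 20 µM in the single-dose screen, limit read from the data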;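 also: 0% = DMSO wells and 100% = excess unlabeled CBFb competitor control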
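test system = Cerulean-tagged RUNX1 Runt domain (FRET donor) fusion protein | reagent = Venus-CBFb binding partner, 100 nM | incubation = protein complex preformed 1 h, compound exposure 1 h, room temperature, dark | detection = FRET fluorescence | read-out basis = loss of energy transfer signal | controls = 5 µM unlabeled CBFb as full-inhibition high control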
MEX-5 binding: MEX-5 zinc finger RNA-binding disruptors – biochemical, C. elegans, fluorescence polarization, MLPCN library, primary screen; Zinc finger protein mex-5 (Caenorhabditis elegans), Q9XUB2; MEX-5/FITC-TCR2 RNA binding; hits give low values; activity score (negative = inhibition of binding), % at 10 µM; actives 0.38% (n = 300,000); AID 1832, 2009;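 active = inhibition past about -25% in most replicates, and total fluorescence under double the plate's negative control median, limit read from the data; inconclusive = replicates evenly split on the limit, or fluorescence at least double controls; inactive = too little inhibition in most replicates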;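 also: 0% = DMSO and -100% = 5 µM competing unlabeled TCR2 RNA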
Target sequence (Q9XUB2 whole entry, looked up): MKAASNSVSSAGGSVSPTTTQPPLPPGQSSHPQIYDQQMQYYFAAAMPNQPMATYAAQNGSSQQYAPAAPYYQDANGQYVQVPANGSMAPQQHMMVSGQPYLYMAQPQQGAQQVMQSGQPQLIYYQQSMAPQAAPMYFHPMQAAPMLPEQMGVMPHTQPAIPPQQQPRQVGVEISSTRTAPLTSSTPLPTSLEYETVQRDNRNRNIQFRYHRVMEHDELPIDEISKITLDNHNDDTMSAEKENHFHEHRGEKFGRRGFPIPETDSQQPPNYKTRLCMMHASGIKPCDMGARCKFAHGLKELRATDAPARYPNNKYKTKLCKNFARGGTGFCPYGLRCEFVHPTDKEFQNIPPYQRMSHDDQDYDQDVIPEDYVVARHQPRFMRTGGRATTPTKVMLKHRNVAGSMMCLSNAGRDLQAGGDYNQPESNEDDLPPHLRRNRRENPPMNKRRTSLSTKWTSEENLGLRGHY
RanGTP-Imp inh: inhibitors of RanGTP-importin-beta interaction, primary screen, biochemical, FRET, CFP-Ran, YFP-importin-beta, homogeneous. Ran GTPase (GTP-bound) - importin-beta complex. inhibition, % (test concentration not listed). cell-free CFP-Ran/YFP-importin-beta FRET ratio. actives 1.1% (n = 300,000). AID 2216, 2009;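 active = more than half of the replicate wells show a fall in the fluorescence ratio signal beyond about 16%, limit read from the data, passing the limit was not always enough; inconclusive = exactly half of the replicate wells pass the set limit; inactive = fewer than half of replicates pass the limit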;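 also: 0% = DMSO wells and 100% = Ran loaded with GDP instead of GTP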
EBV gp42 block: Epstein-Barr virus gp42 inhibitors, primary screen, biochemical, uHTS, fluorescence polarization; inhibition, % (tested at 21.74 µM); actives 0.42% (n = 220,000); Fluorescence polarization binding assay, mP read-out; in the data active = inhibition above about 50%
Target sequence (Q1HVG2 whole entry, looked up): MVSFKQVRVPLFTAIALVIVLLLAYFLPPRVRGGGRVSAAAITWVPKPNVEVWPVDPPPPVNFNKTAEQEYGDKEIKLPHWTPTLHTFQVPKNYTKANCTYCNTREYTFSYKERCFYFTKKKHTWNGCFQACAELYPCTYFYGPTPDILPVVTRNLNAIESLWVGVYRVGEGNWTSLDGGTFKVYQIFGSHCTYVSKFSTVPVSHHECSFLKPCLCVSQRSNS
LANA-H2B inh: blockers of LANA interaction with H2A/H2B – biochemical, FP readout, HTS, primary screen; Protein LANA1 (Human herpesvirus 8 type P (isolate GK18)), Q9QR71; cell-free LANA-H2A/H2B peptide, fluorescence polarization; inhibition, % (test concentration not listed); actives 0.6% (n = 320,000); AID 2629, 2010; in the data active = inhibition mostly above about 10%, no sharp cut-off; inactive = mostly below about 6.7%
* = called active by the depositor; u = inconclusive; x = no result given; + = active, no number. Hits are enriched below; roughly 2.4% of the tested compounds scored in any of these assays.

SMILES | Runt-SMMHC FRET | Runt-CBFb FRET | MEX-5 binding | RanGTP-Imp inh | EBV gp42 block | LANA-H2B inh
Nc1c(-c2ccccc2)c(CN2CCOCC2)nn1-c1ccc(C(=O)O)cc1 | 1 | -1 | 0 | 32* | -15 | 0
Cc1ccc(N(CC(=O)NCc2ccc(F)cc2)C(=O)CCC(=O)Nc2ccccn2)cc1C | x | x | 0 | 3 | x | 26*
CCC1(c2ccc(F)cc2)NC(=O)N(CC(=O)N(CCC#N)c2ccccc2)C1=O (stereo not drawn) | x | x | 0 | 3 | x | -4
Cc1cccc(CS(=O)(=O)Cc2ccc(C(=O)NCCc3ccccc3)o2)c1 | x | x | 0 | 0 | x | -7
CC(=O)OCCn1c2nc(=O)[nH]c(=O)c-2nc2cc(C)c(C)cc21 | 14 | -172 | u | -213 | -56 | 166*
Cc1cc(C(=O)COC(=O)CCc2nc3ccccc3s2)c(C)n1C | -1 | 2 | 1 | u | 1 | 13*
Cc1cc(N2CCOCC2)n2nc(C)c(-c3ccccc3)c2n1 | 136 | 86* | x | x | -3 | 1
CCN(CC(=O)Nc1c(F)cccc1F)C(=O)CCSc1ccc(C)cc1 | x | x | 2 | x | x | -7
CCOC(=O)C1CCN(C(=O)c2ccc(N3CCOCC3)c([N+](=O)[O-])c2)CC1 | x | x | x | x | x | 21*
COc1ccc(C2C=C(c3cccs3)Nc3nc(CCCO)nn32)cc1 (stereo not drawn) | -135 | -67 | x | x | 151* | 74*
COc1ccc(C(=O)N/N=C/c2c[nH]c3ccccc23)cc1 | x | x | 1 | 1 | x | 2
CCn1c2ccc(OC)cc2c2nc3ccccc3nc21 | -20 | -10 | u | -4 | -16 | 1
COC(=O)[C@]1(C)N[C@H](CN(C)C(=O)Nc2ccc(C)cc2)[C@@H]2C(=O)N(C)C(=O)[C@@H]21 | x | x | x | x | x | 160*
COc1ccc(S(=O)(=O)N2CCC(C(=O)NCCC(=O)NCc3ccncc3)CC2)cc1 | x | x | 3 | 1 | x | -2
Fc1ccccc1NC(=S)Nc1ccc(CN2CCOCC2)cc1 | 2 | 0 | -1 | 6 | -8 | -1
O=C(Cc1ccc(Cl)cc1)NNc1c(F)c(F)cc(F)c1F | -1 | -1 | -1 | 5 | 7 | 27*
CCOC(=O)c1nn(-c2cccc(Cl)c2)c(C)c1C(C)=O | 1 | 1 | 0 | 1 | -13 | 1
CCOC(=O)N1CCN(c2nc3ccccc3nc2C(C#N)S(=O)(=O)c2ccc(C)cc2)CC1 (stereo not drawn) | 63 | -47 | -35* | 7 | 5 | 5
Cc1cc(C)c2cc(CN(Cc3ccco3)C(=S)NCC3CCCO3)c(=O)[nH]c2c1 (stereo not drawn) | 2 | 7 | 4 | 2 | 4 | 20*
Cc1noc(C)c1CSc1nnc2n(-c3ccccc3)c(=O)c3ccccc3n12 | x | x | -1 | -2 | x | 21*
O=C(NNc1c(F)c(F)cc(F)c1F)c1ccco1 | x | x | x | x | x | -6
CCCNC(=S)Nc1ccc2nc(-c3ccccn3)c(-c3ccccn3)nc2c1 | -23 | x | -7 | 28* | -15 | -3
COc1cc(C2C(C#N)=C(N)OC3=C2C(=O)CCC3)c([N+](=O)[O-])cc1OC (stereo not drawn) | -56 | -14 | -63* | -4 | 83* | 4
CC1(C)CCC/C(=C\c2ccccc2)C1=O | x | x | 2 | -8 | x | 1
Cc1cccn2c(=O)c3cc(C(=O)NCCc4ccccc4)c(=N)n(CC4CCCO4)c3nc12 (stereo not drawn) | x | x | -12 | 181* | x | -2
SMILES | Runt-SMMHC FRET | Runt-CBFb FRET | MEX-5 binding | RanGTP-Imp inh | EBV gp42 block | LANA-H2B inh
N#C/C(=C/c1ccc(N2CCOCC2)o1)c1ccc(Cl)cc1 | 8 | 17 | 17 | 7 | 27 | 10*
CC(=O)NC(C)c1nc2ccccc2n1CC(=O)NC(C)CCc1ccccc1 (stereo not drawn) | 1 | -2 | 1 | -4 | -17 | -4
COc1cc(/C=N/NC(=O)C(NC(=O)c2ccccc2)c2n[nH]c(=O)c3ccccc23)ccc1OCC(N)=O (stereo not drawn) | x | x | -1 | 0 | x | 22*
COc1ccc(/C=N/NC(=O)CCSc2nc3ccccc3s2)cc1 | -2 | -2 | 2 | 10 | -5 | 7
CCCCn1c(N)c(N(CC(C)C)C(=O)c2cccs2)c(=O)[nH]c1=O | x | x | 3 | 1 | x | 3
CCOCCCNC(=O)C(NC(=O)c1ccccn1)c1ccc(C)cc1 (stereo not drawn) | -1 | -2 | -2 | -2 | -10 | 12*
O=C(NCCc1ccc(Cl)cc1)c1cnccn1 | -4 | -1 | -3 | -2 | 6 | +
Brc1ccc(-c2cn3nc4c(nc3n2)CCCC4)cc1 | -6 | 4 | -11 | 61* | -22 | 18
Cc1ccc2cc3c(NC(=O)C(C)C)nn(C)c3nc2c1 | -12 | -2 | 0 | 8 | -2 | -8
O=C(Cn1c2ccccc2c(=O)c2ccccc21)Nc1cccc(F)c1 | 63* | 76* | -1 | 60* | -17 | -2
O=C(O)c1ccccc1-c1ccccc1C(=O)NCc1cccc(C(F)(F)F)c1 | 1 | 1 | -1 | 0 | 4 | 18*
CCN(CC(=O)Nc1c(F)cccc1F)C(=O)CCc1nc2ccccc2c(=O)[nH]1 | x | x | -6 | u | x | -2
N#Cc1ccccc1COc1cccc2c1CCCC2O (stereo not drawn) | x | x | 0 | 2 | x | -7
Cc1c2ccccc2nc2c(F)c(N(C)C)c(F)c(F)c12 | -44 | -6 | -5 | -5 | 197* | 5
COc1cccc2cc(C(N)=O)oc12 | 0 | 3 | 3 | 3 | -5 | 0
O=C1C2C3C=CC(C2C(=O)N1C1CCCCC1)C1C2C(=O)N(C4CCCCC4)C(=O)C2C31 (stereo not drawn) | 6 | 0 | -2 | 0 | -19 | -8
O=C(/C=C/c1cccs1)Nc1cccc(NC(=O)/C=C/c2cccs2)n1 | 1 | 0 | 10 | 4 | -51 | x
COC(=O)CCN(C)CCC(=O)OC | 2 | 0 | -2 | 2 | -11 | 2

Compound activity deposited in PubChem BioAssay by several laboratories.
